The record followed here is ChEMBL document CHEMBL1156883, “Low molecular weight antagonists of the myelin-associated glycoprotein: synthesis, docking, and biological evaluation” (J Med Chem, 2010).

Data set [1] addresses T1, Myelin-associated glycoprotein (Mus musculus) (UniProt P20917).
T1 sequence (whole entry): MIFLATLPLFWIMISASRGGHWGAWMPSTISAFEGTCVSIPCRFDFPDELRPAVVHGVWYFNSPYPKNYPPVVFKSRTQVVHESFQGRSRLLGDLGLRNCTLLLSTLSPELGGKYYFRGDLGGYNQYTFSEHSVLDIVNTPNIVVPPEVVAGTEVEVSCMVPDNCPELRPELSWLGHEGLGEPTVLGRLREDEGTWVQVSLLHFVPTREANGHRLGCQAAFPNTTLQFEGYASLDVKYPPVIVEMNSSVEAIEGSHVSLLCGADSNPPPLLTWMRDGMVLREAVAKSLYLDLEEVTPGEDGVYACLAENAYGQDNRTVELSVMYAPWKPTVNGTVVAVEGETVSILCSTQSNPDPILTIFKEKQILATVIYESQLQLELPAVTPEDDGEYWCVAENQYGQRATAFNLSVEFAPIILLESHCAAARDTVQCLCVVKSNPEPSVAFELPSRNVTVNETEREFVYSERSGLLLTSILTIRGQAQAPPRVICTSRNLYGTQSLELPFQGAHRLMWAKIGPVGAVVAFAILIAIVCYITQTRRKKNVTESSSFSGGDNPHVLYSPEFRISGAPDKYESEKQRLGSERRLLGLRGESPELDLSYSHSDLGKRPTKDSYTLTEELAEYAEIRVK
Put plainly: Inhibition of mouse MAGd1-3Fc expressed in CHO-Lec 3.2.8.1 cells by hepten inhibition assay relative to sodium-(2R,4S,5R,6R)-5-acetamido-2-(benzyloxy)-6-((1S,2R)-3-(4-chlorobenzamido)-1,2-dihydroxypropyl)-4-hydroxytetrahydro-2H-pyran-2-carboxylate. The data set is classed as cell-based. A digest of the protocol: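 Fetuin-coated microtiter plates. Murine MAGd1-3-Fc (from CHO-Lec 3.2.8.1, dialyzed into 10 mM phosphate pH 7.4) bound in the presence of 7-8 inhibitor concentrations, in triplicate. Bound protein detected with alkaline phosphatase-labeled anti-Fc, read as initial rate of fluorescein release from fluorescein diphosphate. IC50 from binding curves converted to rIC50. At least three independent titrations.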

Data set [2] has as its target T2, Myelin-associated glycoprotein (Mus musculus, UniProt P20917).
T2 sequence (P20917 whole entry): T1 sequence (whole entry)
Put plainly: Binding affinity to mouse MAGd1-3Fc expressed in CHO-Lec 3.2.8.1 cells by SPR analysis. The method in brief: (§1)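 Murine MAGd1-3-Fc (purified from CHO-Lec 3.2.8.1 supernatant) captured at 30-40 μg/mL to about 2000 RU on protein A, which was amine-coupled to a CM5 chip. Runs at 25 °C, 20 μL/min, with 1 min injection and 1 min dissociation. Ten-fold dilution series in duplicate, double blank referenced. Negative sensorgrams mirrored; equilibrium KD.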
(In general: Surface plasmon resonance follows binding to a sensor surface in real time, without labels.)

Data set [3] is described as follows: Octanol-water distribution coefficient, log D at pH 7.4 by shake-flask technique. The data set is classed as physicochemical.
For data set [4], the target named is T2, Myelin-associated glycoprotein. As to the kind of experiment: Binding affinity to mouse MAGd1-3Fc expressed in CHO-Lec 3.2.8.1 cells by biocore. In kind it is cell-based. The method in brief: as §1
For data set [5] the target is unchanged. Put plainly: Binding affinity to mouse MAGd1-3Fc expressed in CHO-Lec 3.2.8.1 cells under HBS-EP condition by CM5 chip SPR analysis. A digest of the protocol:
as §1

For data set [6] the target is unchanged. Put plainly: Binding affinity to mouse MAGd1-3Fc expressed in CHO-Lec 3.2.8.1 cells under HEPES condition by CM5 chip SPR analysis. A digest of the protocol:
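Murine MAGd1-3-Fc captured on protein A on a CM5 chip. Running buffer carried 50 mM instead of 10 mM HEPES to raise buffer capacity. SPR at 25 °C, 20 μL/min, 1 min injection and 1 min dissociation, double blank referenced. KD taken at equilibrium from mirrored sensorgrams.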

For data set [7] the target is unchanged. Put plainly: Binding affinity to mouse MAGd1-3Fc expressed in CHO-Lec 3.2.8.1 cells under NaCl condition by CM5 chip SPR analysis. A digest of the protocol:
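SPR on a CM5 chip with protein A-captured murine MAGd1-3-Fc. Salt was raised to 150-500 mM NaCl to exclude ionic repulsion. Runs at 25 °C, 20 μL/min, 1 min contact and 1 min dissociation, double blank referenced. Equilibrium KD from mirrored sensorgrams.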

For data set [8] the target is unchanged. As to the kind of experiment: Binding affinity to mouse MAGd1-3Fc expressed in CHO-Lec 3.2.8.1 cells under carboxymethyl-dextran sodium salt condition by CM5 chip SPR analysis. A digest of the protocol:
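Dextran (1 mg/mL) added to the running buffer to test nonspecific binding to the matrix. Murine MAGd1-3-Fc captured via protein A on a CM5 chip. Runs at 25 °C, 20 μL/min, 1 min injection and 1 min dissociation. Equilibrium KD from mirrored sensorgrams.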

Data set [9] has the same target. As to the kind of experiment: Binding affinity to mouse MAGd1-3Fc expressed in CHO-Lec 3.2.8.1 cells under HBS-EP condition by CM4 chip SPR analysis. A digest of the protocol: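 Protein A was amine-coupled to a CM4 chip (lower carboxylate density) and murine MAGd1-3-Fc captured on it. Run in HBS-EP at 25 °C, 20 μL/min, with 1 min association and 1 min dissociation. Ten-fold dilution series in duplicate, double blank referenced. Negative sensorgrams mirrored to give equilibrium KD.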

The nature of data set [10]: Stability in artificial cerebrospinal fluid at 37 degC […]. To be noted: read-out: Stability. In kind it is physicochemical.
The nature of data set [11]: Stability in buffer solution at 37 degC after 19 hrs. The data set is classed as physicochemical. To be noted: read-out: Stability.
In data set [12] the target is T1, Myelin-associated glycoprotein (Mus musculus). Put plainly: Relative binding affinity to mouse MAGd1-3Fc expressed in CHO-Lec 3.2.8.1 cells by NMR analysis relative to compound 4.

Turning to `CC(=O)N[C@H]1[C@H]([C@@H](O)[C@H](O)CNC(=O)c2ccc(Cl)cc2)O[C@@](OCc2cccc(Cl)c2Cl)(C(=O)O)C[C@@H]1O`, the Ratio in data set [1] was found to be 0.5. In data set [2], this compound displayed a Kd of 4.3 µM. The logD in data set [3] stood at 0.53.

For `CC(=O)N[C@H]1[C@H]([C@@H](O)[C@H](O)CNC(=O)c2ccc(Cl)cc2)O[C@@](OCc2ccc(Cl)cc2)(C(=O)O)C[C@@H]1O`, the Ratio in [1] was found to be 1.3. The affinity in [2], expressed as Kd, was 15 µM. This compound gave a logD in data set [3] of 0.36.

On to `COCC(=O)N[C@H]1[C@H]([C@@H](O)[C@H](O)CNC(=O)c2ccc(Cl)cc2)O[C@@](OCc2cccc(F)c2F)(C(=O)O)C[C@@H]1O`, for which the Ratio in data set [1] was 0.14. The compound further had a dissociation constant Kd in data set [2] of 2.3 µM. Further, the logD in data set [3] came out at 0.06.

`CO[C@]1(C(=O)O)C[C@H](O)[C@@H](NC(C)=O)[C@H]([C@@H](O)[C@H](O)CNC(=O)c2ccccc2)O1`: in data set [1], the Ratio was 18. In addition, the Kd in data set [2] and in data set [4] was 137 µM throughout.

In the case of `CC(=O)N[C@H]1[C@H]([C@@H](O)[C@H](O)CNC(=O)c2ccc(Cl)cc2)O[C@@](OCc2ccc3ccccc3c2)(C(=O)O)C[C@@H]1O`, the Ratio in data set [1] was determined as 0.74. Further, the Kd in data set [2] was determined as 11.6 µM. In [3], this compound gave a logD of 0.58.

As for `O=C(CCl)N[C@H]1[C@H]([C@@H](O)[C@H](O)CNC(=O)c2ccc(Cl)cc2)O[C@@](OCc2cccc(F)c2F)(C(=O)O)C[C@@H]1O`, the Ratio in [1] is 0.07. Binding in data set [2] was put at a Kd of 2.1 µM. For the same compound, the logD in [3] worked out at 0.35.

As to `CC(=O)N[C@H]1[C@H]([C@@H](O)[C@H](O)CNC(=O)c2ccc(Cl)cc2)O[C@@](OCc2ccc(F)cc2)(C(=O)O)C[C@@H]1O`, in data set [1], the Ratio was 1.2. The same compound yielded a Kd in data set [2] of 13 µM. This compound displayed a logD in [3] of -0.11.

Turning to `CC(=O)N[C@H]1[C@H]([C@@H](O)[C@H](O)CNC(=O)c2ccc(Cl)cc2)O[C@@](OCc2ccccc2)(C(=O)O)C[C@@H]1O`, in [1], the Ratio was found to be 1. In [2], this compound gave a Kd of 17 µM.

For `CC(=O)N[C@H]1[C@H]([C@@H](O)[C@H](O)CNC(=O)c2ccccc2)O[C@@](OCc2ccccc2)(C(=O)O)C[C@@H]1O`, the Ratio in data set [1] was found to be 1.5. For the same compound, the Kd in data set [2] turned out to be 26 µM; in [5] it was 21.8 µM; in data set [6] it was 17.6 µM; in data set [7], 14.9 µM; in data set [8], 17.8 µM; in data set [9], 20 µM.

Consider `CC(=O)N[C@H]1[C@H]([C@@H](O)[C@H](O)CNC(=O)c2ccc(Cl)cc2)O[C@@](OCc2cccc(F)c2F)(C(=O)O)C[C@@H]1O`, for which the Ratio was 0.3 in [1] and 34.4 in data set [12]. The compound also came in with a Kd in data set [2] of 2.4 µM. In addition, the logD in [3] was -0.27. The remaining in [10] was 95%. Further, in data set [11], the remaining at 19 h turned out to be 95%.

Regarding `O=C(CF)N[C@H]1[C@H]([C@@H](O)[C@H](O)CNC(=O)c2ccc(Cl)cc2)O[C@@](OCc2cccc(F)c2F)(C(=O)O)C[C@@H]1O`, the Ratio in data set [1] is 0.02. For the same compound, in data set [2], the affinity, expressed as Kd, was 0.5 µM. The logD in data set [3] was -0.26. Besides, the remaining in [10] is 95%. Also, the remaining at 19 h in data set [11] is 95%.

Take `O=C(NC[C@@H](O)[C@H](O)[C@@H]1O[C@@](OCc2cccc(F)c2F)(C(=O)O)C[C@H](O)[C@H]1NC(=O)C1CC1)c1ccc(Cl)cc1`: in data set [1], the Ratio came to 0.1. This compound yielded a Kd in [2] of 4.1 µM. The same compound had a logD in [3] of 0.31.

Regarding `CC(=O)N[C@H]1[C@H]([C@@H](O)[C@H](O)CNC(=O)c2ccccc2)O[C@@](OCc2c[nH]nn2)(C(=O)O)C[C@@H]1O`, the Ratio in data set [1] amounted to 0.74. The compound further showed a Kd in data set [2] of 11.7 µM.

Turning to `CC(=O)N[C@H]1[C@H]([C@@H](O)[C@H](O)CNC(=O)c2ccc(Cl)c(Cl)c2)O[C@@](OCc2ccccc2)(C(=O)O)C[C@@H]1O`, the Ratio in [1] worked out at 1.61. The Kd in data set [2] was 19.2 µM.

As for `CC(=O)N[C@H]1[C@H]([C@@H](O)[C@H](O)CNC(=O)c2cccc(Cl)c2)O[C@@](OCc2ccccc2)(C(=O)O)C[C@@H]1O`, the Ratio in data set [1] was found to be 2.65. This compound came in with a Kd in [2] of 33.9 µM.

On to `O=C(O)N[C@H]1[C@H]([C@H](O)[C@H](O)CNC(=O)c2ccc(Cl)cc2)O[C@@](O[C@H]2[C@@H](O)[C@@H](CO)O[C@@H](O[C@@H]3CCO[C@H](COCc4ccc(-c5ccccc5)cc4)[C@@H]3O)[C@@H]2O)(C(=O)O)C[C@@H]1O`, for which the Ratio in [1] worked out at 0.52. Also, the affinity in data set [2], expressed as Kd, was 2.83 µM.

For the compound `CS(=O)(=O)N[C@H]1[C@H]([C@@H](O)[C@H](O)CNC(=O)c2ccc(Cl)cc2)O[C@@](OCc2cccc(F)c2F)(C(=O)O)C[C@@H]1O`, the Ratio in [1] was found to be 0.6. Moreover, the Kd in [2] worked out at 17 µM. In addition, in data set [3], the logD is -0.17.

Turning to `O=C(NC[C@@H](O)[C@H](O)[C@@H]1O[C@@](OCc2cccc(F)c2F)(C(=O)O)C[C@H](O)[C@H]1NS(=O)(=O)c1ccccc1[N+](=O)[O-])c1ccc(Cl)cc1`, the Ratio in [1] stood at 0.05. Also, the Kd in [2] was found to be 1.4 µM. Further, the logD in data set [3] came out at 0.87.

For `CC(=O)N[C@H]1[C@H]([C@@H](O)[C@H](O)CNC(=O)c2ccc(Cl)cc2)O[C@@](OCc2c(F)c(F)c(F)c(F)c2F)(C(=O)O)C[C@@H]1O`, in data set [1], the Ratio turned out to be 0.26. Also, in data set [2], the affinity, expressed as Kd, was 6.1 µM. The same compound came in with a logD in [3] of -0.11.

As to `O=C(NC[C@@H](O)[C@H](O)[C@@H]1O[C@@](OCc2cccc(F)c2F)(C(=O)O)C[C@H](O)[C@H]1NC(=O)C1CCC1)c1ccc(Cl)cc1`, the Ratio in [1] came out at 0.14. Also, the Kd in data set [2] came to 5.8 µM. Besides, the logD in data set [3] was found to be 0.75.

As usually defined, the Kd is the equilibrium constant for the complex coming apart. One may read the logD as lipophilicity at a set pH, counting ionised and neutral species.
